Reference: ChEMBL document CHEMBL4689842, “EUbOPEN Chemogenomics Library wave 1” (2021)

Tested on: Fibroblast
Test: Multiplex assay against human fibroblast
Type: toxicity, cell-based
In short: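 At seeding, live cells were stained with Hoechst33342, BioTracker Green Microtubule Cytoskeleton Dye, MitoTracker Red and Annexin V Alexa Fluor 680. After compound addition they were imaged on a CQ1 microscope at 37°C and 5% CO2, and CellPathfinder machine-learning gating sorted them into Hoechst high-intensity objects or normal cells, with normal cells further split into healthy, pyknosed or fragmented nuclei and pyknosed cells into mitotic or apoptotic. Tubulin, mitochondrial-mass and membrane-permeability phenotypes are given as per cents of cells with healthy nuclei.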

[1] = 12 h, 1 µM, compound concentration 1 uM, replicate 1
[2] = 12 h, 1 µM, compound concentration 1 uM, replicate 2
[3] = 12 h, 10 µM, compound concentration 10 uM, replicate 1
[4] = 12 h, 10 µM, compound concentration 10 uM, replicate 2
[5] = 24 h, 1 µM, compound concentration 1 uM, replicate 1
[6] = 24 h, 1 µM, compound concentration 1 uM, replicate 2
[7] = 24 h, 10 µM, compound concentration 10 uM, replicate 1
[8] = 24 h, 10 µM, compound concentration 10 uM, replicate 2
[9] = 48 h, 1 µM, compound concentration 1 uM, replicate 1
[10] = 48 h, 1 µM, compound concentration 1 uM, replicate 2
[11] = 48 h, 10 µM, compound concentration 10 uM, replicate 1
[12] = 48 h, 10 µM, compound concentration 10 uM, replicate 2

SMILES: Cc1c[nH]c2nccc(Oc3c(F)cc(Nc4cc(Cl)nc(N)n4)cc3F)c12 [BAY-549]
- Population Apoptotic (%) [1]: 54%
- Population Fragmented Nuclei (%) [1]: 25%
- Population Healthy Nuclei (%) [1]: 41%
- Population Hoechst High Intensity Objects (%) [1]: 12%
- Population Membrane Permeable-Phenotype (%) [1]: 32%
- Population Mitochondria Different-Phenotype (%) [1]: 3%
- Population Mitotic Cells (%) [1]: 46%
- Population Normal (%) [1]: 87%
- Population Pyknosed Nuclei (%) [1]: 33%
- Population Tubulin-Different-Phenotype (%) [1]: 38%
- Total Cell Count [1]: 172
- Population Apoptotic (%) [2]: 44%
- Population Fragmented Nuclei (%) [2]: 12%
- Population Healthy Nuclei (%) [2]: 73%
- Population Hoechst High Intensity Objects (%) [2]: 5%
- Population Membrane Permeable-Phenotype (%) [2]: 4%
- Population Mitochondria Different-Phenotype (%) [2]: 6%
- Population Mitotic Cells (%) [2]: 55%
- Population Normal (%) [2]: 94%
- Population Pyknosed Nuclei (%) [2]: 14%
- Population Tubulin-Different-Phenotype (%) [2]: 12%
- Total Cell Count [2]: 68
- Population Apoptotic (%) [3]: 66%
- Population Fragmented Nuclei (%) [3]: 23%
- Population Healthy Nuclei (%) [3]: 31%
- Population Hoechst High Intensity Objects (%) [3]: 10%
- Population Membrane Permeable-Phenotype (%) [3]: 21%
- Population Mitochondria Different-Phenotype (%) [3]: 0%
- Population Mitotic Cells (%) [3]: 33%
- Population Normal (%) [3]: 90%
- Population Pyknosed Nuclei (%) [3]: 45%
- Population Tubulin-Different-Phenotype (%) [3]: 21%
- Total Cell Count [3]: 130
- Population Apoptotic (%) [4]: 40%
- Population Fragmented Nuclei (%) [4]: 17%
- Population Healthy Nuclei (%) [4]: 65%
- Population Hoechst High Intensity Objects (%) [4]: 6%
- Population Membrane Permeable-Phenotype (%) [4]: 7%
- Population Mitochondria Different-Phenotype (%) [4]: 10%
- Population Mitotic Cells (%) [4]: 60%
- Population Normal (%) [4]: 93%
- Population Pyknosed Nuclei (%) [4]: 17%
- Population Tubulin-Different-Phenotype (%) [4]: 10%
- Total Cell Count [4]: 62
- Population Apoptotic (%) [5]: 50%
- Population Fragmented Nuclei (%) [5]: 32%
- Population Healthy Nuclei (%) [5]: 40%
- Population Hoechst High Intensity Objects (%) [5]: 10%
- Population Membrane Permeable-Phenotype (%) [5]: 26%
- Population Mitochondria Different-Phenotype (%) [5]: 9%
- Population Mitotic Cells (%) [5]: 50%
- Population Normal (%) [5]: 89%
- Population Pyknosed Nuclei (%) [5]: 27%
- Population Tubulin-Different-Phenotype (%) [5]: 34%
- Total Cell Count [5]: 170
- Population Apoptotic (%) [6]: 46%
- Population Fragmented Nuclei (%) [6]: 8%
- Population Healthy Nuclei (%) [6]: 71%
- Population Hoechst High Intensity Objects (%) [6]: 3%
- Population Membrane Permeable-Phenotype (%) [6]: 5%
- Population Mitochondria Different-Phenotype (%) [6]: 7%
- Population Mitotic Cells (%) [6]: 53%
- Population Normal (%) [6]: 96%
- Population Pyknosed Nuclei (%) [6]: 20%
- Population Tubulin-Different-Phenotype (%) [6]: 18%
- Total Cell Count [6]: 77
- Population Apoptotic (%) [7]: 70%
- Population Fragmented Nuclei (%) [7]: 44%
- Population Healthy Nuclei (%) [7]: 30%
- Population Hoechst High Intensity Objects (%) [7]: 21%
- Population Membrane Permeable-Phenotype (%) [7]: 13%
- Population Mitochondria Different-Phenotype (%) [7]: 13%
- Population Mitotic Cells (%) [7]: 30%
- Population Normal (%) [7]: 78%
- Population Pyknosed Nuclei (%) [7]: 25%
- Population Tubulin-Different-Phenotype (%) [7]: 33%
- Total Cell Count [7]: 152
- Population Apoptotic (%) [8]: 71%
- Population Fragmented Nuclei (%) [8]: 12%
- Population Healthy Nuclei (%) [8]: 62%
- Population Hoechst High Intensity Objects (%) [8]: 5%
- Population Membrane Permeable-Phenotype (%) [8]: 11%
- Population Mitochondria Different-Phenotype (%) [8]: 20%
- Population Mitotic Cells (%) [8]: 28%
- Population Normal (%) [8]: 94%
- Population Tubulin-Different-Phenotype (%) [8]: 20%
- Total Cell Count [8]: 59
- Population Apoptotic (%) [9]: 66%
- Population Fragmented Nuclei (%) [9]: 41%
- Population Healthy Nuclei (%) [9]: 46%
- Population Hoechst High Intensity Objects (%) [9]: 14%
- Population Membrane Permeable-Phenotype (%) [9]: 13%
- Population Mitochondria Different-Phenotype (%) [9]: 1%
- Population Mitotic Cells (%) [9]: 33%
- Population Normal (%) [9]: 85%
- Population Pyknosed Nuclei (%) [9]: 12%
- Population Tubulin-Different-Phenotype (%) [9]: 19%
- Total Cell Count [9]: 170
- Population Apoptotic (%) [10]: 100%
- Population Fragmented Nuclei (%) [10]: 26%
- Population Healthy Nuclei (%) [10]: 72%
- Population Hoechst High Intensity Objects (%) [10]: 11%
- Population Membrane Permeable-Phenotype (%) [10]: 10%
- Population Mitotic Cells (%) [10]: 0%
- Population Normal (%) [10]: 88%
- Population Pyknosed Nuclei (%) [10]: 0%
- Population Tubulin-Different-Phenotype (%) [10]: 5%
- Total Cell Count [10]: 184
- Population Apoptotic (%) [11]: 80%
- Population Fragmented Nuclei (%) [11]: 56%
- Population Healthy Nuclei (%) [11]: 29%
- Population Hoechst High Intensity Objects (%) [11]: 20%
- Population Membrane Permeable-Phenotype (%) [11]: 16%
- Population Mitochondria Different-Phenotype (%) [11]: 16%
- Population Mitotic Cells (%) [11]: 20%
- Population Normal (%) [11]: 79%
- Population Pyknosed Nuclei (%) [11]: 13%
- Population Tubulin-Different-Phenotype (%) [11]: 23%
- Total Cell Count [11]: 180
- Population Apoptotic (%) [12]: 57%
- Population Fragmented Nuclei (%) [12]: 50%
- Population Healthy Nuclei (%) [12]: 45%
- Population Hoechst High Intensity Objects (%) [12]: 17%
- Population Membrane Permeable-Phenotype (%) [12]: 5%
- Population Mitochondria Different-Phenotype (%) [12]: 10%
- Population Mitotic Cells (%) [12]: 42%
- Population Normal (%) [12]: 82%
- Population Pyknosed Nuclei (%) [12]: 3%
- Population Tubulin-Different-Phenotype (%) [12]: 6%
- Total Cell Count [12]: 239
